Lipid droplet: modulators of hepatic lipid droplet formation | AID 1656 | AML12 mouse hepatocytes, oleate lipid droplets, BODIPY imaging | inhibition, % at 6.5 µM | actives 0.4% (n = 240,000);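 active means lipid droplet intensity inhibited by at least 50%, with more than 500 cells counted; inconclusive means wells with under 300 cells, treated as cytotoxic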
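material = mouse AML12 hepatocyte cell line, fixed after treatment | also added = 100 µM oleic acid challenge | doses = compound at 6.5 µM only | schedule = overnight exposure | technique = Image-based BODIPY and DAPI two-channel analysis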
CHT allo act: human CHT allosteric activation | actives 0.49% (n = 310,000) | Q9GZV3 | CHT-expressing cells, membrane potential dye, choline EC20; active compounds read high; LV-AA mutant CHT in HEK293 cells | B-score at 10 µM;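 active means initial fluorescence not abnormally high and integrated response B-score, plate-corrected, over 3 SD above library mean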
CHT block: inhibits the human high affinity choline transporter | CHT-expressing cells, membrane potential dye, choline response; active compounds read low | actives 0.86% (n = 310,000) | B-score at 10 µM | Q9GZV3;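 active means B-score over 3 SD under the library average, and starting fluorescence ratio not unusually high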;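 further: choline stimulus applied at its EC90 after an EC20 pre-addition; B-score computed on integrated fluorescence ratio after choline addition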
HSF-1 act: increases HSF-1 driven luciferase reporter signal; NIH3T3-HGL HSF-1 luciferase reporter, MG132, 8 h; 100% = twice DMSO control signal; activation, % at 9 µM; actives 1.7% (n = 300,000); AID 504408;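 active means mean replicate activation of at least 50% with a set share of replicates each reaching 50%; inconclusive means only one of those two conditions met; inactive means mean below 50% and too few replicates reaching it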
PHOSPHO1 inh: inhibitors of human PHOSPHO1 phosphatase; Q8TCT1; recombinant PHOSPHO1, absorbance phosphatase assay; inhibition, % at 13.3 µM; actives 1.1% (n = 290,000); AID 1565; in the data active means inhibition above about 60%
Target sequence (Q8TCT1 whole entry, looked up): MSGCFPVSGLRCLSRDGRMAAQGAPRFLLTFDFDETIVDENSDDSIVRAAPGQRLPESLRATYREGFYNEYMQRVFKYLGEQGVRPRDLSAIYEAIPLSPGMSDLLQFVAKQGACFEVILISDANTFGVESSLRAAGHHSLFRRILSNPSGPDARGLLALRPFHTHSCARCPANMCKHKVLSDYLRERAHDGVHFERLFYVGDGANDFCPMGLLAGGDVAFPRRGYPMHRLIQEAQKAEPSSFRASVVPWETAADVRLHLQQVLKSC
HSF1 inhib: HSF1 inhibition; activity change, negative = inhibition, % at 7.5 µM (by protocol); NIH3T3-HGL HSE-luciferase, MG132-induced, luminescence 8 h; active compounds read low; AID 2098; actives 0.77% (n = 300,000);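 active means more than half of replicate wells show activity change below -50%, luminescence cut by over half; inconclusive means some wells, but at most half, below -50%; inactive means no replicate well below -50%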;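 further: luciferase reports HSF-1 transcriptional activity via heat shock element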
CHT inh conf: confirmation of human choline transporter CHT inhibitors. shares compounds with CHT block. CHT-expressing cells, choline membrane potential dye; LV-to-AA substituted CHT, HEK293 cells. CHT activity remaining % of control (active compounds read low), % at 10 µM. actives 70% (n = 2,400). AID 493221;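 active means choline transporter activity left, mean of duplicates at 10 µM, below buffer-only control mean minus 3 SD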;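 further: depolarization triggered by choline at its EC90 following an EC20 pre-addition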
HEK293 CHT ctr: counter-screen for CHT inhibitors: effect in parental HEK293 cells. membrane potential ratio readout (active if shifted either direction beyond buffer ±3SD; no single direction) at 10 µM. shares compounds with CHT block. membrane potential dye, choline response; active = decrease or increase beyond buffer ±3SD. actives 4% (n = 2,400);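 further: parental cells lack the transporter so any hit is non-specific; ratio is peak minus trough fluorescence over baseline after EC90 choline challenge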
Numbers stand for hits; – = inactive; ? = inconclusive; · = no result given. Only some compounds are listed: those with a hit (about 4.9% of all), similar ones and a draw of the others.

SMILES | Lipid droplet | CHT allo act | CHT block | HSF-1 act | PHOSPHO1 inh | HSF1 inhib | CHT inh conf | HEK293 CHT ctr
CC(CNC(=O)COc1ccccc1)OC(=O)Nc1ccc(Cl)c(Cl)c1 (configuration not stated) | – | – | – | – | – | – | · | ·
Cc1ccnc(N=Cc2nc(-c3ccccc3Br)oc2O)c1 | – | – | – | – | – | – | · | ·
COc1cc(C(=O)OCC2CC(c3ccccc3)=NO2)cc(OC)c1OC (configuration not stated) | – | – | – | – | – | – | – | –
COc1ccc(CCNc2nc(-c3ccc(O)cc3)cs2)cc1OC | – | – | -5.01 | – | – | – | – | –
c1ccc(CNc2c3c(nc4ncnn24)CCCC3)nc1 | – | – | – | – | – | – | · | ·
O=C(c1cc(-c2ccc(Br)cc2)on1)N1CCCC1 | – | – | – | – | – | – | · | ·
CCC(C)(C)NC(=O)C(c1ccccc1F)N(Cc1ccco1)C(=O)c1csnn1 (configuration not stated) | · | – | -4.97 | – | – | – | – | –
CCOCC(=O)Nc1cccc(NC(C)=O)c1 | – | – | – | – | – | – | · | ·
CN1C(=O)c2cccc3c(S(=O)(=O)Nc4ccc(O)c(C(=O)O)c4)ccc1c23 | – | – | – | – | – | – | · | ·
CCOC(=O)C1CCN(Cc2c(O)ccc3ccccc23)CC1 | – | – | – | – | – | – | · | ·
O=C(Oc1ccccc1C(=O)N1CCOCC1)c1ccc(F)cc1 | – | – | -8.2 | – | – | – | – | –
CC(C)(C)C(=O)N1CCN(c2ccc(NC(=O)c3ccc4c(c3)OCCO4)cc2)CC1 | – | – | -5.38 | – | – | – | 65.8% | –
Cc1cccc(N2CCN(C(=O)c3ccc(CNc4c(N5CCC(C)CC5)c(=O)c4=O)cc3)CC2C)c1 (configuration not stated) | – | – | -5.42 | – | – | – | 70.0% | –
Cc1cc(N=Nc2ccccc2)c(NCC(O)C(O)C(O)CO)cc1C (configuration not stated) | – | – | -10.6 | – | – | – | 30.0% | –
C=CCn1cc(C(=O)NCCCN(CC)CC)c(=O)c2cc(S(=O)(=O)N3CCC(C)CC3)ccc21 | – | – | -8.56 | – | – | – | 25.7% | –
COc1ccc(C(=O)NNC2=NC(C)(C)Cc3cc(C)c(C)cc32)cc1 | – | – | – | – | – | – | · | ·
CCCCCOc1ccc(NC2=CC(=O)CCC2)cc1 | – | – | – | – | – | – | · | ·
Cc1nc(SC2CC(=O)N(c3cc(Cl)cc(Cl)c3)C2=O)nc2c1CCCC2 (configuration not stated) | – | – | -9.2 | – | – | – | 57% | –
Oc1c(Br)cc(Br)cc1C=NCc1ccccc1 | – | – | -9.8 | – | – | – | 42% | –
CCCCN(C)CCNC(=O)CN1C(=O)CSc2ccc(S(=O)(=O)N3CCCC3)cc21 | – | – | -5.73 | – | – | – | 58.3% | –
COC(=O)c1ccccc1NC(=O)CSc1nc2cccnc2n1C | – | – | -5.9 | – | – | – | – | –
O=C(NCc1nnc2c(C(F)(F)F)cc(Cl)cn12)c1cccs1 | – | – | – | – | – | – | · | ·
COc1ccccc1Nc1ccc(C(=O)NCc2cccs2)cn1 | – | – | – | – | – | – | · | ·
COc1cc(C(=O)Oc2c(OC)cc(C(=S)N3CCOCC3)cc2OC)cc(OC)c1OC | – | – | – | – | – | – | · | ·
CCOc1ccc(OCCOc2ncnc3ccccc23)cc1 | · | – | – | – | – | – | · | ·
SMILES | Lipid droplet | CHT allo act | CHT block | HSF-1 act | PHOSPHO1 inh | HSF1 inhib | CHT inh conf | HEK293 CHT ctr
CCC(=O)N1CCc2cc(Br)cc(S(=O)(=O)NC3CCN(Cc4ccccc4)CC3)c21 | – | – | -9 | – | – | – | 37.7% | 3.18
CN(C)S(=O)(=O)c1ccc(C(=O)OCCc2ccccc2)cc1 | – | – | – | – | – | – | · | ·
CN(C)c1ccc(Cl)cc1N | – | – | – | – | – | – | · | ·
CCOC(=O)C1CCCN(C/C(O)=C(\C#N)c2nc(-c3ccc(Cl)cc3)cs2)C1 (configuration not stated) | – | – | -5.66 | – | – | – | – | –
O=C(Cc1ccc(Br)cc1)Nc1ccc(S(=O)(=O)NCC2CCCO2)cc1 (configuration not stated) | – | – | – | – | – | – | · | ·
Cc1cc(C)c2sc(NNC(=O)c3ccc(S(=O)(=O)N4CCc5ccccc5C4)cc3)nc2c1 | – | – | – | – | – | – | · | ·
Cc1ccc(S(=O)(=O)N(C)C)cc1NC(=O)CSc1nc2ccccc2[nH]1 | – | – | – | – | – | – | · | ·
CN(Cc1ccccc1)c1ccc(C(CC(N)=O)NC(=O)Cc2ccc(Br)cc2)cc1[N+](=O)[O-] (configuration not stated) | – | – | – | – | – | – | · | ·
CCc1c(C)[nH]c2ccccc2c1=O | · | – | -5.22 | · | – | · | 62.8% | –
O=C(N/N=C/c1ccsc1)c1c[nH]c2ccccc12 | – | – | -7 | – | – | – | 69% | –
C/C(=N\N=C(N)N)c1ccc(Cl)cc1Cl | – | – | -7.5 | – | – | – | 16% | –
COc1ccc(C)cc1NC(=S)N1CCN(c2ncccn2)CC1 | – | – | – | · | – | · | · | ·
Cn1cc(C(=O)N2CCc3ccccc3C2)c(=O)c2cc(S(=O)(=O)N3CCOCC3)ccc21 | – | – | -6.05 | – | – | – | – | –
CC(=O)Nc1ccc(Oc2ncccn2)c(Cl)c1 | – | – | -5.63 | – | – | – | – | –
Cc1cccc(C(=O)NNC2=C(C(=O)C(F)(F)F)CCC2)c1O | – | – | -7.94 | – | – | – | 37.1% | –
CCOc1ccc(CCNc2nc3c(c(=O)n(C)c(=O)n3C)n2CC)cc1OCC | – | – | – | – | – | – | · | ·
CCC(C)NC(=O)c1c(C)cc(=O)oc1C (configuration not stated) | · | – | – | – | – | – | · | ·
CCn1c(COc2ccccc2C)nnc1SCC(=O)CC(=O)Nc1ccccc1OC | – | – | – | – | – | – | · | ·

Source: PubChem (several laboratories)
